NPY-Y1 PAM-ag = potentiates or activates human NPY-Y1 receptor | P25929 | NPY-Y1 expressing cells, potentiator/agonist activation | activation, % at 3.6 µM | 220,000 compounds, 0.37% hits; in the data active = activation above about 33%, passing the limit was not always enough;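 also: cells stimulated with NPY at EC10 then isoproterenol at EC100; 0% = low agonist plus stimulus and 100% = saturating agonist plus stimulus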
S1P4 antagonist = blocks the human S1P4 receptor | S1P4-expressing cells, antagonist mode, reporter read-out | O95977 | 220,000 compounds, 0.26% hits | inhibition, % at 4.98 µM; in the data active = inhibition above about 29%;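 also: 0% = wells stimulated with agonist and 100% = vehicle wells without agonist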
Target sequence (O95977 whole entry, looked up): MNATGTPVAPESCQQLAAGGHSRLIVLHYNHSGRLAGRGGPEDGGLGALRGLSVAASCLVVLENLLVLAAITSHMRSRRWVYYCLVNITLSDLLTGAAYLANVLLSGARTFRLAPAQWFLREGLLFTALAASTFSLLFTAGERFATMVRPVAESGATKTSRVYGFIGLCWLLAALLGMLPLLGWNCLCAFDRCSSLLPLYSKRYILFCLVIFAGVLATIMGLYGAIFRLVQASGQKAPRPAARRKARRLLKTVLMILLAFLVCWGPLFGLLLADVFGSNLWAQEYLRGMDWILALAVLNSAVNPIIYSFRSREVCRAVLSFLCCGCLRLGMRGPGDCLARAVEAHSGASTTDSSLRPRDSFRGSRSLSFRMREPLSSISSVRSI
NPY2 pot ag = potentiates or activates human NPY-Y2 receptor; activation, % at 3.6 µM; P49146; cells expressing NPY-Y2, potentiator/agonist read-out; 220,000 compounds, 0.45% hits; in the data active = activation above about 27%;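 also: cells stimulated with NPY near EC25 plus isoproterenol at EC100; 0% = vehicle plus submaximal agonist and 100% = vehicle plus saturating agonist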
NPY Y1 blocker = antagonists of human neuropeptide Y receptor Y1. P25929. 200,000 compounds, 1% hits. HEK293-CNG Y1 cells, membrane potential fluorescence; NPY at EC95, then isoproterenol. inhibition, % at 3.6 µM. AID 1040;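 active = inhibition above the campaign mean inhibition of all tested compounds plus 3 SD, cut at about 20% in these data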;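 also: 0% = DMSO wells given NPY plus isoproterenol and 100% = isoproterenol alone without NPY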
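Material: Y1- and CNG-channel-expressing HEK293 cells / Probe or stimulus: NPY 25 nM then isoproterenol 1 µM plus Ro 20-1724 25 µM / Doses: 3.6 µM single dose, DMSO 0.4% / Schedule: compound incubation 1 h at room temperature, readout 45 min post-stimulation / Signal: membrane potential fluorescence / Benchmarks: isoproterenol-only wells as full block versus NPY-plus-isoproterenol wells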
S1P4 ag = agonists of human S1P4 receptor; activation, % at 4.98 µM; AID 1509; O95977; 220,000 compounds, 0.35% hits; S1P4-expressing cell line, agonist reporter assay; in the data active = activation above about 11%;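 also: 0% = DMSO vehicle and 100% = reference agonist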
NPY-Y2 antag = NPY-Y2 (human) receptor antagonism. NPY-Y2 expressing cells, antagonist mode. inhibition, % at 2.7 µM. 140,000 compounds, 0.99% hits;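 also: 0% = vehicle with agonist challenge and 100% = reference antagonist with challenge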
NPY-Y1 ant conf = human NPY-Y1 antagonism, confirmation; shares compounds with NPY Y1 blocker; inhibition, % at 3.6 µM; HEK293-CNG NPY-Y1, membrane potential fluorescence, cAMP; NPY challenge against isoproterenol-raised cAMP; AID 1254; 1,200 compounds, 21% hits; in the data active = inhibition above about 20%;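 also: 0% = vehicle with agonist plus stimulus and 100% = stimulus alone without agonist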
NPY2 antag ctr = counter-screen for NPY-Y1 antagonists: human NPY-Y2 antagonism; shares compounds with NPY Y1 blocker; HEK293 NPY-Y2 CNG membrane potential fluorescence; cells given NPY, then isoproterenol; inhibition, % at 3.6 µM; 1,200 compounds, 28% hits; AID 1255;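 also: 0% = DMSO with agonist challenge and 100% = reference antagonist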
Starred values were filed as active, the others as inactive; x = not tested or not shown. In the library only some 2.4% were active in any assay of this set; here they are far more common. Rule as the data show it, unless noted: active = inhibition above about 17%; inactive = the rest.

SMILES	NPY-Y1 PAM-ag	S1P4 antagonist	NPY2 pot ag	NPY Y1 blocker	S1P4 ag	NPY-Y2 antag	NPY-Y1 ant conf	NPY2 antag ctr
O=C(N/N=C1\CCCc2c1[nH]c1ccc([N+](=O)[O-])cc21)c1ccncc1	-12.3	-11.3	11.4	0.3	2.0	1.9	x	x
COc1ccc(C)cc1NC(=O)CSc1nnc(COc2ccccc2)n1Cc1ccco1	-35.0	-1.6	-2.3	20.8*	-2.2	4.5	5.0	4.6
COc1ccc(CC(=O)OCC(=O)Nc2c(C)n(C)n(-c3ccccc3)c2=O)cc1	-15.9	-6.9	-1.9	19.0	-1.7	0.5	x	x
COC(=O)c1ccc(CSc2nc3c(cnn3-c3ccc(C)cc3)c(=O)[nH]2)o1	-28.8	-15.2	-1.8	26.7*	-0.3	9.9	2.6	10.0
O=C(NCC(c1cccnc1)N1CCN(c2ccc(F)cc2)CC1)C1CCCCC1 (configuration not stated)	-4.3	-6.0	-3.4	65.8*	0.0	2.4	2.0	2.0
Cc1c(N2C(=O)CSC2=S)c(=O)n(-c2ccccc2)n1C	1.7	1.6	0.3	26.1*	-0.8	x	0.3	1.9
COC(=O)c1ccc(Cn2cnc3c(cnn3-c3ccc(C)c(C)c3)c2=O)o1	-19.9	-67.9	-17.3	26.9*	-2.5	16.7	12.3	9.2
Cc1ccccc1NC(=O)CSc1nc2cc3c(cc2cc1C)CCC3	-1.1	-52.9	-12.9	1.9	-1.1	2.0	x	x
COc1ccc2c(c1)cc(C(=O)O)n2C	-8.0	-15.3	-0.5	3.1	3.0	4.1	x	x
O=C(O)c1ccccc1C(=O)Nc1ccccn1	-3.2	-5.1	-0.7	-9.8	-0.7	1.8	x	x
C[C@H](NC(N)=O)C(=O)Nc1ccc(OCc2ccccc2)cc1	-1.2	-4.0	2.0	5.9	-0.8	x	x	x
N#CC(C#N)=C(Nc1ccc(F)cc1)SCc1cccc(Br)c1	-25.4	7.8	6.8	20.0	-0.9	6.9	x	x
CCOC(=O)c1cnn(-c2nc(-c3ccccc3)cs2)c1C(F)(F)F	-20.6	-7.0	-7.5	20.2*	0.8	3.5	7.3	9.1
COc1ccc(C2Nc3ccccc3C(=O)N2Cc2ccccc2)cc1COc1ccccn1 (configuration not stated)	-4.5	0.7	-17.4	35.8*	-2.4	14.5	4.4	6.1
CCCCNCCOc1ccccc1-c1ccccc1	-30.4	-14.2	2.5	30.1*	-0.9	16.2	15.5	12.2
CC(/C=N/n1c(COc2ccccc2)n[nH]c1=S)=C\c1ccccc1	-31.1	5.1	-29.8	30.8*	-0.9	10.9	6.1	6.5
CCOC(=O)c1ccc(Nc2cc(C)nc(-c3ccccc3O)n2)cc1	-15.6	0.5	12.2	-0.8	-1.3	-2.0	x	x
CCCCNC(=O)c1onc(CSc2ccc(Cl)cc2)c1C(=O)O	-34.0	1.9	-47.5	21.1*	0.8	16.6	22.7*	12.3
CCOc1ccccc1CN1CCN(C/C=C/c2ccc(OC)cc2)CC1CCO (configuration not stated)	-35.5	13.7	-51.2	25.4*	-0.1	x	12.3	14.2
NC(=O)COC(=O)CSc1cccc2cccc(Cl)c12	-47.5	-16.7	-33.8	26.9*	1.3	x	12.8	13.8
COc1ccccc1CCNC(=O)CSc1ccc(-c2ccco2)nn1	-16.1	-6.6	0.9	22.0*	1.3	x	1.9	2.5
COc1ccc(-n2cc(CNC3CCN(C)CC3)c(-c3cccc(F)c3)n2)cc1	-19.8	0.3	-40.6	21.9*	-0.7	x	17.1	23.8*
CCOC(=O)N1CCC(N2C(=O)c3ccc(C(=O)O)cc3C2=O)CC1	-2.2	9.3	10.8	3.9	0.6	3.3	x	x
O=[N+]([O-])c1ccc(C2CCCC/C2=N\OCc2cccc(F)c2)c([N+](=O)[O-])c1 (configuration not stated)	-37.4	-4.3	-12.1	30.7*	-1.2	0.3	11.3	11.3
COc1ccc(Cn2ccnc2)cc1Br	-10.1	8.6	-18.7	8.8	1.7	6.3	x	x
SMILES	NPY-Y1 PAM-ag	S1P4 antagonist	NPY2 pot ag	NPY Y1 blocker	S1P4 ag	NPY-Y2 antag	NPY-Y1 ant conf	NPY2 antag ctr
CC(=O)n1cc([C@@H]2C=C(C(=O)Nc3ccccc3)O[C@H](OCc3ccc(CO)cc3)C2)c2ccccc21	-16.9	9.4	-24.2	34.3*	-1.1	x	19.9	9.2
Cc1ccc(-c2nc3ncccn3c2Nc2ccc3c(c2)OCO3)o1	-2.1	-5.6	12.8	0.7	-0.8	3.2	x	x
COC(=O)C1=C(Nc2ccc(C)cc2)C=C(C)C(C(=O)OC)C1c1cccc(OC)c1 (configuration not stated)	-72.3	-11.0	-24.6	24.3*	-3.2	10.4	10.6	10.7
Cc1cc(C)c(C)c(S(=O)(=O)N2CCN(CC(=O)Nc3sccc3C#N)CC2)c1C	-4.9	-16.7	-10.0	1.4	1.1	9.8	x	x
Nn1c(Cc2ccccc2)n[nH]c1=S	13.1	2.7	-5.8	2.6	0.1	x	x	x
CCOc1ccc(N(CC(=O)NC(C)CC)S(=O)(=O)c2c(C)noc2C)cc1 (configuration not stated)	3.8	-18.1	-4.2	4.7	1.8	4.3	x	x
O=C(Cc1ccc(Cl)cc1)Nc1ccccc1N1CCOCC1	-12.5	-7.4	-4.3	2.5	-0.1	-1.1	x	x
Cc1ccc(-c2cc3cccc[n+]3cc2-c2ccc(C)cc2)cc1	-61.7	-12.0	-16.0	21.7*	0.4	14.2	32.2*	20.9*
COc1cc(NC(=O)C2COc3ccccc3O2)c(OC)cc1Cl (configuration not stated)	-93.8	2.3	-32.7	31.1*	2.3	12.7	9.9	11.8
COc1ccc(/C(N)=N/OC(=O)COc2ccccc2Cl)cc1	-29.6	-13.3	-5.6	7.9	1.5	6.6	x	x
Cc1cc(C)c(C)c(S(=O)(=O)N2CCN(C)CC2)c1C	8.8	-1.2	-7.0	0.8	1.5	x	x	x
Cc1ccc(CNC(=O)c2sc3nc4c(c(C(F)(F)F)c3c2N)CCC4)cc1	-2.7	4.0	-11.9	2.5	1.5	-0.5	x	x
Cc1nc(CNS(=O)(=O)c2ccc3ccccc3c2)cs1	2.8	-6.2	4.4	0.7	2.0	0.0	x	x
CC(Sc1c[nH]c2ccccc12)C(=O)O (configuration not stated)	-42.0	3.6	-16.5	27.5*	2.1	10.0	5.1	4.0
CN(CCNC(=O)CCCOc1cc(=O)n(C)c2ccccc12)Cc1ccccc1	-2.9	-13.4	-9.9	12.7	-0.7	x	x	x
COc1ccc(C(C)=O)cc1CSc1nc2ccccc2c(=O)n1-c1ccccc1	1.8	-13.0	8.5	-0.1	-0.3	11.2	x	x
CCN1C=C(C(=O)OC)C(c2cccc(C)c2)C(C(=O)OC)=C1	-0.9	7.0	14.1	3.0	5.2	0.2	x	x
CC1=C(C(=O)OCc2ccc3c(c2)OCO3)C(c2ccc(Cl)cc2)NC(=O)N1 (configuration not stated)	-13.4	17.2	-12.3	-4.4	5.4	7.8	x	x
COc1ccccc1NC(=S)N(Cc1ccccc1)Cc1cccs1	-3.4	-5.9	1.8	26.6*	0.5	x	8.6	9.8
NC(=O)c1c(NC(=O)C2COc3ccccc3O2)sc2c1CCN(Cc1ccccc1)C2 (configuration not stated)	13.6	-8.9	2.2	1.2	-1.1	x	x	x
Cc1ccc(COC(=O)c2nn(-c3ccccc3)nc2N)cc1	-57.4	-8.5	-35.9	28.8*	0.4	x	23.0*	14.6
